The source of these data is ChEMBL document CHEMBL1138049, “Evaluation of small-molecule modulators of the luteinizing hormone/choriogonadotropin and thyroid stimulating hormone receptors: structure-activity relationships and selective binding patterns” (J Med Chem, 2006).

For assay [1], the target named is Thyrotropin receptor (Homo sapiens) (UniProt P16473). Description: Agonist activity at TSHR expressed in HEK293 EM cells measured by intracellular cAMP accumulation relative to TSH. The format is functional, cell-based. A digest of the protocol: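 Human TSHR stably expressed in HEK 293 EM cells, cultured 48 h, then incubated 1 h in serum-free DMEM with 1 mM IBMX and compound (0-100 µM) at 5% CO₂. Lysates assayed for cAMP by enzyme immunoassay. […] Maximal response expressed as % of bovine TSH response, reference 100 mU/mL. Two independent experiments in duplicate.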
(In general: cAMP levels reflect the balance of adenylyl cyclase and phosphodiesterase activity.)

Assay [2] concerns the target Lutropin-choriogonadotropic hormone receptor (Homo sapiens) (UniProt P22888). Description: Agonist activity at LHCGR expressed in HEK293 EM cells measured by intracellular cAMP accumulation relative to LH. In kind it is functional, cell-based. A digest of the protocol:
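Human LHCGR stably expressed in HEK 293 EM cells, cultured 48 h, then incubated 1 h in serum-free DMEM with 1 mM IBMX and compound (0-100 µM) at 5% CO₂. Cells were lysed and cAMP measured by enzyme immunoassay. […] Efficacy is % of maximal response to human LH (1000 ng/ml). Two independent experiments, each in duplicate.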

Chain of Thyrotropin receptor (Homo sapiens) (P16473 whole entry): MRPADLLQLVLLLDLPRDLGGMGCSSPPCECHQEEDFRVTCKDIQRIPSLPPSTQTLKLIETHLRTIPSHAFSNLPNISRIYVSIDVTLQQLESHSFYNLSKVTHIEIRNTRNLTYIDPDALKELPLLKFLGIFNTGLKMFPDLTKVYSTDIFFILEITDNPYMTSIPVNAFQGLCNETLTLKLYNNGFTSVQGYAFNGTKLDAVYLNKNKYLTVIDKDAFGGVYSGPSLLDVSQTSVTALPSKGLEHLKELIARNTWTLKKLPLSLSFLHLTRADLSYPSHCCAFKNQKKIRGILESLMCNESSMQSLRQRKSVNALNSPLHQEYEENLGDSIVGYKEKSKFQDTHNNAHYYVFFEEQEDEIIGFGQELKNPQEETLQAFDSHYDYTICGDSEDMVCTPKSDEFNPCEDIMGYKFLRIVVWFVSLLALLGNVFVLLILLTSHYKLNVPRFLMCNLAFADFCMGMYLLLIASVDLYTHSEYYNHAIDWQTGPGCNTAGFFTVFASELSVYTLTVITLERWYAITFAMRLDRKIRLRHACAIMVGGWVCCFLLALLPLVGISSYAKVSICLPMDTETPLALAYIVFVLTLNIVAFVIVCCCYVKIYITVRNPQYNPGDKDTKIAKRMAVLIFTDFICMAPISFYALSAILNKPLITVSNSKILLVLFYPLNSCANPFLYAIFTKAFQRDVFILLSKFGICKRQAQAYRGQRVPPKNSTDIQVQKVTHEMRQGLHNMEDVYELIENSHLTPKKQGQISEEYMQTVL
Chain of Lutropin-choriogonadotropic hormone receptor (Homo sapiens) (P22888 whole entry): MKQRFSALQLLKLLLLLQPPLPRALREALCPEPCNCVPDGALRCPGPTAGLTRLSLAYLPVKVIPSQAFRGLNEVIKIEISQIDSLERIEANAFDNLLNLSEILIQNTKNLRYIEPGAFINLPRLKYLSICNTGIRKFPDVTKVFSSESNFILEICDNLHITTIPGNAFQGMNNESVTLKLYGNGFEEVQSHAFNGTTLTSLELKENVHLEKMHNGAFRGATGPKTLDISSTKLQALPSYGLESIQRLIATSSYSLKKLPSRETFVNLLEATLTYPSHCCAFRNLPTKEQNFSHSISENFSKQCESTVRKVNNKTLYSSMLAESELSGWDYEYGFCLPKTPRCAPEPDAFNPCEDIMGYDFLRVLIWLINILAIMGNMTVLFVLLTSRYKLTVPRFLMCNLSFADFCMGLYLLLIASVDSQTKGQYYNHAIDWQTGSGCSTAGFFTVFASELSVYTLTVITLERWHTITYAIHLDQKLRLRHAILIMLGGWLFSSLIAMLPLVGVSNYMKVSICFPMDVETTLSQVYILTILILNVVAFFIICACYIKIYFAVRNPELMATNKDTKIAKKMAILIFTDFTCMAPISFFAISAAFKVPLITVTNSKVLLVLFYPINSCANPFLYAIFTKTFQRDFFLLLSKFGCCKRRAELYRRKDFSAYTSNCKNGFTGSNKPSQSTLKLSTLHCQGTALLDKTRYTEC

Turning to `CSc1nc(-c2cccc(F)c2)c2c(N)c(C(=O)NC(C)(C)C)sc2n1`, the Efficacy in assay [1] was determined as 8.1%.
Take `COc1cccc(-c2nc(SC)nc3sc(C(=O)NN)c(N)c23)c1`: the values for the Efficacy in assay [1] and in assay [2] were 6.1% and 8.5%, respectively.
With `CCNC(=O)c1sc2nc(SC)nc(-c3cccc(OC)c3)c2c1N`, the Efficacy in assay [1] came out at 2.3%; in assay [2], 26.9%.
In the case of `COc1cccc(-c2nc(SC)nc3sc(C(=O)NCCc4ccccc4)c(N)c23)c1`, the Efficacy worked out at 4.3% in assay [1] and 25.6% in assay [2].
In the same order, the values of `COc1cccc(-c2nc(SC)nc3sc(C(=O)NNC(C)(C)C)c(N)c23)c1` are 6.4% and 6%.
`COc1cccc(-c2nc(SC)nc3sc(C(=O)NCc4ccccc4)c(N)c23)c1`: the Efficacy in assay [1] worked out at 3%; in assay [2] it was 7.8%.
With `COc1cccc(-c2nc(SC)nc3sc(C(=O)NCC#N)c(N)c23)c1`, the Efficacy amounted to 3.6% in assay [1] and 20.3% in assay [2].
In the same order, the values of `COc1cccc(-c2nc(SC)nc3sc(C(=O)NC(C)(C)C)c(N)c23)c1` are 23.4% and 45.8%.
Consider `COc1cccc(-c2nc(SC)nc3sc(C(=O)NC(C)(C)C)c(N)c23)c1F`, for which the Efficacy in assay [2] is 46.3%.
For `CSc1nc(-c2cccc(O)c2)c2c(N)c(C(=O)NC(C)(C)C)sc2n1`, the Efficacy in assay [1] is 11.2%; in assay [2], 63.9%.
For `COc1cccc(-c2nc(SC)nc3sc(C(=O)N(C)C(C)(C)C)c(N)c23)c1`, in that order: 3.6% and 47.8%.
With `COc1cccc(-c2nc(SC)nc3sc(C(=O)N(C)C)c(N)c23)c1`, the Efficacy stood at 4% in assay [1] and 11% in assay [2].
For the compound `CCOC(=O)c1sc2nc(SC)nc(-c3cccc(OC)c3)c2c1N`, the values for the Efficacy in assay [1] and in assay [2] were 1.5% and 4.2%, respectively.
In the same order, the values of `COc1cccc(-c2nc(SC)nc3sc(C(=O)NCCO)c(N)c23)c1` are 2.9% and 20.5%.
In assay [2], `COc1cccc(-c2nc(SC)nc3sc(C(=O)OC(C)(C)C)c(N)c23)c1` registered an Efficacy of 23.8%.
Turning to `COc1cccc(-c2nc(SC)nc3sc(C(=O)NC(C)(C)C)c(N)c23)c1OC`, the results for the Efficacy in assay [1] and in assay [2] were 3% and 50.1%, respectively.
In the same order, the values of `COc1cccc(-c2nc(SC)nc3sc(C(=O)NNC(=O)OC(C)(C)C)c(N)c23)c1` are 1.9% and 2.4%.
